According to ChEMBL document CHEMBL1127806, “Substrate specificity in short-chain phospholipid analogs at the active site of human synovial phospholipase A2” (J Med Chem, 1994):

Legend:
[1] = Critical micelle concentration determined from the plots of the fluorescence intensity as a function of compound concentration; type: ADME
Outline: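 Fluorescence of 8-anilino-1-naphthalenesulfonic acid (5 μM) followed as a function of compound concentration. Buffer: 20 mM HEPES pH 7.5 with 2 mM Ca²⁺, no DTNB. cmc read from the intensity-versus-concentration plot.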

[2] = Ratio of catalysis rate (kcat) and Michaelis-Menten constant (Km) of the compound
Outline: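 Recombinant human synovial PLA₂ (baculovirus-expressed, HPLC-purified) at 14 nM in 20 mM HEPES pH 7.5, 2 mM Ca²⁺, 0.8 mM DTNB. Thioester hydrolysis read at 405 nm as thionitrobenzoate (ε 13 600). Initial rates measured at substrate concentrations up to 100 μM. Apparent kcat/KM taken as the slope of rate versus [S] divided by enzyme concentration.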

[3] = Hydrolysis turn over determined from the plots of the fluorescence assay quantified by HPLC
Outline: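 Recombinant human synovial PLA2 expressed in E. coli. Turnover of an amine-headgroup (phosphatidylethanolamine) substrate was measured by derivatizing the amine with excess fluorescamine and quantifying the fluorescent derivatives by reversed-phase HPLC. The rate is expressed as nmol·min⁻¹·mg⁻¹ enzyme.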

[4] = Hydrolysis rate of the compound
Outline: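 pH-stat at pH 9, titrated with 1 mM NaOH. Substrate 100 μM in deionized water with 2 mM Ca²⁺, under a nitrogen stream. Started with recombinant human synovial PLA₂ (1.69 nmol, 2.41 μg), purified from baculovirus by reversed-phase HPLC; preliminary set used E. coli-expressed enzyme. Rate recorded for 1 h from base consumption.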

Row | CMC [1] | Ratio [2] | Hydrolysis (nmol min-1 mg-1) [4] | SMILES | CMC [3] [mM]
1 | >= 3 mM | 1800 l s-1 M-1 |  | CCCCCC(=O)SC[C@H](COP(=O)([O-])OC)SC(=O)CCCCC.[Li+] | 
2 |  | < 100 l s-1 M-1 |  | CCCCCOC[C@H](COP(=O)(O)OC)SC(=O)CCC | 
3 | >= 3 mM | < 10 l s-1 M-1 |  | CCC(=O)SC[C@H](COP(=O)([O-])OC)SC(=O)CC.[Li+] | 
4 | 0.4 mM | 627 l s-1 M-1 |  | CCCCCCCCCC(=O)S[C@H](COCCC(C)(C)C)COP(=O)([O-])OC.[Li+] | 
5 | 0.13 mM | 12000 l s-1 M-1 |  | CCCCCCCCOC[C@H](COP(=O)([O-])OC)SC(=O)CCCCCCC.[Li+] | 
6 | < 0.03 mM | 541000 l s-1 M-1 |  | CCCCCCCCC(=O)SC[C@H](COP(=O)([O-])OC)SC(=O)CCCCCCCC.[Li+] | 
7 | 1 mM | 1200 l s-1 M-1 |  | CCCCCCCC(=O)S[C@H](COCCC)COP(=O)([O-])OC.[Li+] | 
8 |  |  | < 5 | CCCCCC(=O)OC[C@H](COP(=O)(O)OC[C@@H](N)C(=O)O)OC(=O)CCCCC | 
9 |  | 160 l s-1 M-1 |  | CCCCCCOC[C@H](COP(=O)(O)OC)SC(=O)CCc1ccccc1 | 
10 | 2.3 mM | 200 l s-1 M-1 |  | CCCC(=O)SC[C@H](COP(=O)([O-])OC)SC(=O)CCC.[Li+] | 
11 |  |  | < 5 | CCCCCC(=O)OC[C@H](COP(=O)(O)O[C@@H](C)[C@@H](N)C(=O)O)OC(=O)CCCCC | 
12 | 3 mM | < 10 l s-1 M-1 |  | CCCOC[C@H](COP(=O)([O-])OC)SC(=O)CCC.[Li+] | 
13 | > 9 mM | 870 l s-1 M-1 |  | CCCCC(=O)SC[C@H](COP(=O)([O-])OC)SC(=O)CCCC.[Li+] | 
14 |  | < 100 l s-1 M-1 |  | CCCCCCOC[C@H](COP(=O)(O)OC)SC(=O)c1ccccc1 | 
15 | 0.8 mM |  | 12 | CCCCCC(=O)OC[C@H](COP(=O)(O)OC[C@@H]1CCCN1)OC(=O)CCCCC | 
16 |  |  | < 5 | CCCCCC(=O)OC[C@H](COP(=O)(O)OC)OC(=O)CCCCC | 
17 | 1.25 mM | 7000 l s-1 M-1 |  | CCCCCCCC(=O)S[C@H](COCCCCC)COP(=O)([O-])OC.[Li+] | 
18 | 0.2 mM | 5900 l s-1 M-1 |  | CC/C=C\CCOC[C@H](COP(=O)([O-])OC)SC(=O)CCCCCCCCC.[Li+] | 
19 |  | < 100 l s-1 M-1 |  | CC/C=C/C(=O)S[C@H](COCCCCCC)COP(=O)(O)OC | 
20 | 0.2 mM | 5000 l s-1 M-1 |  | CCCCCCCCCC(=O)S[C@H](COCc1ccccc1)COP(=O)([O-])OC.[Li+] | 
21 | 0.04 mM | < 100 l s-1 M-1 |  | CCCCCC(=O)SC[C@H](COP(=O)(OC)OC)SC(=O)CCCCC | 
22 | 0.04 mM | 19000 l s-1 M-1 |  | CCCCCCCCCC(=O)S[C@H](COC/C=C/c1ccccc1)COP(=O)([O-])OC.[Li+] | 
23 |  | < 100 l s-1 M-1 |  | CCCCCCOC[C@H](COP(=O)(O)OC)SC(=O)CCC(C)C | 
24 | 0.5 mM |  | 13 | CCCCCC(=O)OC[C@H](COP(=O)(O)OC[C@H]1CCCN1)OC(=O)CCCCC | 
25 | 0.3 mM | 37700 l s-1 M-1 |  | CCCCCCC(=O)SC[C@H](COP(=O)([O-])OC)SC(=O)CCCCCC.[Li+] | 
26 | 0.1 mM | 2500 l s-1 M-1 |  | CCCCCCCCCC(=O)S[C@H](COCc1ccc(-c2ccccc2)cc1)COP(=O)([O-])OC.[Li+] | 
27 |  | 3700 l s-1 M-1 |  | CCCCCCCCOC[C@H](COP(=O)(O)OC)SC(=O)CCC | 
28 | 0.03 mM | 408000 l s-1 M-1 |  | CCCCCCCC(=O)SC[C@H](COP(=O)([O-])OC)SC(=O)CCCCCCC.[Li+] | 
29 |  |  | < 5 | CCCCCC(=O)OC[C@H](COP(=O)(O)OCCO)OC(=O)CCCCC | 
30 | 0.04 mM | 4600 l s-1 M-1 |  | CCCCCCCCCC(=O)S[C@H](COCc1ccc(Oc2ccccc2)cc1)COP(=O)([O-])OC.[Li+] | 

Row | SMILES | CMC [1] | Ratio [2] | Hydrolysis (nmol min-1 mg-1) [4] | CMC [3] [mM]
31 | CCCCCC(=O)OC[C@H](COP(=O)(O)OCCN)OC(=O)CCCCC |  |  | 5.3 | 2.3
